From ChEMBL document CHEMBL1153905, “Functionalized 3-benzylidene-indolin-2-ones: inducers of NAD(P)H-quinone oxidoreductase 1 (NQO1) with antiproliferative activity” (Bioorg Med Chem, 2009)
Each block holds one compound with its values, some of them ahead of it.

Legend:
CYP1A1 [1] = target: T1, CYP1A1 (Mus musculus, UniProt P00184); assay: Induction of CYP1A1 activity in mouse Hepa-1c1c7 cells assessed as induction ratio at 0.5 uM after 48 hrs by EROD assay relative to control; format: ADME, cell-based
T1 sequence (P00184 whole entry): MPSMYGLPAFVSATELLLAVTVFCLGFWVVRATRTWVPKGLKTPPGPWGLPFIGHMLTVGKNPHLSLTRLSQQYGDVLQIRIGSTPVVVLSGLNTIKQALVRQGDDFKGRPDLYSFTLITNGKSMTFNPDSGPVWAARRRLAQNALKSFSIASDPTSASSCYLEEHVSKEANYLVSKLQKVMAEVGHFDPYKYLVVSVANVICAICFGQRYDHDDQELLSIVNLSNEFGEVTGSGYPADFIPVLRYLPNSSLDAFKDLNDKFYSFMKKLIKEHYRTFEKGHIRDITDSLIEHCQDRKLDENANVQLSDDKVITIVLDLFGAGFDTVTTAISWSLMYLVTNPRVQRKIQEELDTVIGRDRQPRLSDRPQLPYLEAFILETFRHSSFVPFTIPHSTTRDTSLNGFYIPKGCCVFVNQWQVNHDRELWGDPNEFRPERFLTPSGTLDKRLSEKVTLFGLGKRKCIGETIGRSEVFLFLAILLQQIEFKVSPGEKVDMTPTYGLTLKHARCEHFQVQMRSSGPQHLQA
Method in brief: (§1)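 About 10,000 Hepa1c1c7 cells/well cultured 24 h, then compound (0.5% DMSO final) for 48 h, at roughly 4 × the concentration doubling NQO1 activity. After PBS wash, cells given 5 µM 7-ethoxyresorufin plus 2 mM salicylamide, 37 °C, 40 min; resorufin fluorescence ex 530/em 590 nm, corrected for compound fluorescence. Ratio = (treated − blank)/(DMSO control − blank); mean ± SD, n = 3.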

[2] = Cytotoxicity against mouse Hepa-1c1c7 cells after 48 hrs by MTT assay; format: cell-based; details: hepa-1c1c7, 48 h
Method in brief: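 Murine hepatoma cells in α-MEM with 10% heat- and charcoal-treated fetal calf serum, passages 6–17; MTT read-out as for the cancer lines but with 48 h compound exposure. Highest concentration tested 25 µM. IC50 from survival-versus-concentration curve; mean and SD, n = 3.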

[3] = target: NAD(P)H dehydrogenase [quinone] 1 (Mus musculus) (UniProt Q64669); assay: Induction of NQO1 activity in mouse Hepa-1c1c7 cells assessed as induction ratio at 0.5 uM after 48 hrs by MTT assay relative to control; format: cell-based
Method in brief: (§2)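 Hepa1c1c7 cells, 10,000 per well, 24 h, were then treated 48 h (DMSO ≤0.5%). Digitonin/EDTA lysates were assayed for menadione-dependent MTT-formazan formation using a G6P/G6PDH NADPH-generating mix with FAD at pH 7.4. The reaction ran 5 min, was stopped with dicoumarol, and read at A590. Degree of induction = (A test − blank)/(A control − blank). Ratios were read off the induction–concentration plot at the EROD test concentration.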

[4] = target: NAD(P)H dehydrogenase [quinone] 1 (Mus musculus) (UniProt Q64669); assay: Induction of NQO1 activity in mouse Hepa-1c1c7 cells assessed as induction ratio at 5 uM after 48 hrs by MTT assay relative to control; format: cell-based; method in brief: as §2
CYP1A1 [5] = target: T1, CYP1A1; assay: Induction of CYP1A1 activity in mouse Hepa-1c1c7 cells assessed as induction ratio at 5 uM after 48 hrs by EROD assay relative to control; format: ADME, cell-based
Method in brief: (§3)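 Hepa1c1c7 cells were seeded at 10,000 per well and grown 24 h. They were then exposed 48 h to compound (final DMSO 0.5% v/v) at about 4 × the NQO1 CD. After a PBS wash, cells got 5 µM 7-ethoxyresorufin plus 2 mM salicylamide in medium, 37 °C, 40 min. Resorufin was read at ex 530/em 590 nm, corrected for compound fluorescence. Ratio = (F treated − blank)/(F DMSO control − blank); mean ± SD, n = 3.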

[6] = target: NAD(P)H dehydrogenase [quinone] 1 (Mus musculus) (UniProt Q64669); assay: Induction of NQO1 activity in mouse Hepa-1c1c7 cells assessed as induction ratio at 1 uM after 48 hrs by MTT assay relative to control; format: cell-based; method in brief: as §2
CYP1A1 [7] = target: T1, CYP1A1; assay: Induction of CYP1A1 activity in mouse Hepa-1c1c7 cells assessed as induction ratio at 1 uM after 48 hrs by EROD assay relative to control; format: ADME, cell-based; method in brief: as §1
CYP1A1 [8] = target: T1, CYP1A1; assay: Induction of CYP1A1 activity in mouse Hepa-1c1c7 cells assessed as induction ratio at 20 uM after 48 hrs by EROD assay relative to control; format: ADME, cell-based; method in brief: as §3
[9] = target: NAD(P)H dehydrogenase [quinone] 1 (Mus musculus) (UniProt Q64669); assay: Induction of NQO1 activity in mouse Hepa-1c1c7 cells assessed as induction ratio at 20 uM after 48 hrs by MTT assay relative to control; format: cell-based; method in brief: as §2
CYP1A1 [10] = target: T1, CYP1A1; assay: Induction of CYP1A1 activity in mouse Hepa-1c1c7 cells assessed as induction ratio at 2.5 uM after 48 hrs by EROD assay relative to control; format: ADME, cell-based; method in brief: as §3
[11] = target: NAD(P)H dehydrogenase [quinone] 1 (Mus musculus) (UniProt Q64669); assay: Induction of NQO1 activity in mouse Hepa-1c1c7 cells assessed as induction ratio at 2.5 uM after 48 hrs by MTT assay relative to control; format: cell-based; method in brief: as §2
HCT-116 [12] = assay: Antiproliferative activity against human HCT116 cells after 72 hrs by MTT assay; format: functional, cell-based; details: HCT-116, 72 h
Method in brief: (§4)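 Cells seeded at 10,000 (MCF7), 4000 (HCT116) or 5000 (CCL186) per well and grown 24 h; MCF7 and CCL186 in EMEM with pyruvate, glutamine, 10% FBS; HCT116 in McCoy's 5A with 10% FBS. Compounds from DMSO stocks (≤1% DMSO final), 72 h exposure; MTT 0.5 mg/ml for 3 h, formazan in DMSO read at 590 nm. IC50 from sigmoidal survival curve, three separate occasions.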

MCF7 [13] = assay: Antiproliferative activity against human MCF7 cells after 72 hrs by MTT assay; format: functional, cell-based; details: MCF7, 72 h; method in brief: as §4
[14] = Antiproliferative activity against human CCL186 cells after 72 hrs by MTT assay; format: cell-based; details: CCL186, 72 h; method in brief: as §4
MCF7 [15] = assay: Selectivity ratio of IC50 for human CCL186 cells to IC50 for human MCF7 cells
Method in brief: (§5)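 MTT assay. MCF7 and CCL186 cells were grown in EMEM/10% FBS, HCT116 in McCoy's 5A/10% FBS. Seeding was 10,000 (MCF7), 4000 (HCT116) and 5000 (CCL186) cells per well, 24 h. Compound exposure was 72 h, DMSO ≤1% final. MTT 0.5 mg/ml for 3 h, formazan dissolved in DMSO, A590. IC50 came from sigmoidal survival curves, with 3 separate occasions per concentration. Ratio = IC50 CCL186 / IC50 of the cancer line.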

[16] = Selectivity ratio of IC50 for human CCL186 cells to IC50 for human HCT116 cells; format: ADME, cell-based, HCT-116; details: CCL186 cells and HCT116 cells, read-out: Ratio IC50; method in brief: as §5
CYP1A1 [17] = target: T1, CYP1A1; assay: Induction of CYP1A1 activity in mouse Hepa-1c1c7 cells assessed as induction ratio at 7.5 uM after 48 hrs by EROD assay relative to control; format: ADME, cell-based; method in brief: as §3
[18] = target: NAD(P)H dehydrogenase [quinone] 1 (Mus musculus) (UniProt Q64669); assay: Induction of NQO1 activity in mouse Hepa-1c1c7 cells assessed as induction ratio at 7.5 uM after 48 hrs by MTT assay relative to control; format: cell-based; method in brief: as §2
HCT-116 [19] = assay: Cell cycle arrest in human HCT116 cells released from G1 block assessed as accumulation at sub G1 phase at 15 uM after 24 hrs by flow cytometry; format: functional
HCT-116 [20] = assay: Cell cycle arrest in human HCT116 cells released from G2 block assessed as accumulation at sub G1 phase at 15 uM after 24 hrs by flow cytometry; format: functional
HCT-116 [21] = assay: Cell cycle arrest in human HCT116 cells released from G1 block assessed as accumulation at G1 phase at 15 uM after 24 hrs by flow cytometry; format: functional
HCT-116 [22] = assay: Cell cycle arrest in human HCT116 cells released from G2 block assessed as accumulation at G1 phase at 15 uM after 24 hrs by flow cytometry; format: functional
HCT-116 [23] = assay: Cell cycle arrest in human HCT116 cells released from G1 block assessed as accumulation at S phase at 15 uM after 24 hrs by flow cytometry; format: functional
HCT-116 [24] = assay: Cell cycle arrest in human HCT116 cells released from G2 block assessed as accumulation at S phase at 15 uM after 24 hrs by flow cytometry; format: functional
HCT-116 [25] = assay: Cell cycle arrest in human HCT116 cells released from G1 block assessed as accumulation at G2/M phase at 15 uM after 24 hrs by flow cytometry; format: functional
HCT-116 [26] = assay: Cell cycle arrest in human HCT116 cells released from G2 block assessed as accumulation at G2/M phase at 15 uM after 24 hrs by flow cytometry; format: functional

Chain of NAD(P)H dehydrogenase [quinone] 1 (Mus musculus) (Q64669 whole entry): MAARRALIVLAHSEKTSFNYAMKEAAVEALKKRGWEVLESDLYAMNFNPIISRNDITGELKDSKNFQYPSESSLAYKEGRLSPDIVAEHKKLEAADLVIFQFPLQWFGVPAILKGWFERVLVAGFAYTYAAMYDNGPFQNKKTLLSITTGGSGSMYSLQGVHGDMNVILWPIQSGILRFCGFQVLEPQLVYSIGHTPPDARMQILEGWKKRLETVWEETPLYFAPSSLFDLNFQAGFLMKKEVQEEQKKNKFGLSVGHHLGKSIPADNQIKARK

SMILES: COc1ccc(/C=C2/C(=O)Nc3cc(F)ccc32)cc1O
fold induction at 48 h, 0.5 µM (CYP1A1 [1]): 2.05
IC50 [2]: 15.6 µM
Ratio [3]: 4.1

SMILES: COc1cccc(/C=C2\Nc3ccccc3C2=O)c1
IC50 [2]: 21.2 µM
Ratio [4]: 3.88
fold induction at 48 h, 5 µM (CYP1A1 [5]): 1.13

SMILES: O=C1Nc2ccccc2/C1=C\c1c[nH]c2ccccc12
IC50 [2]: > 25 µM
Ratio [6]: 4.33
fold induction at 48 h, 1 µM (CYP1A1 [7]): 1.28

SMILES: O=C1Nc2ccccc2/C1=C\c1ccccc1C(F)(F)F
fold induction at 48 h, 20 µM (CYP1A1 [8]): 1.2
IC50 [2]: > 25 µM
Ratio [9]: 2.96

SMILES: COc1cc(/C=C2/C(=O)Nc3ccccc32)cc(OC)c1
IC50 (HCT-116 [12]): 5.8 µM
IC50 (MCF7 [13]): 10.5 µM
IC50 [14]: 23.6 µM
Ratio IC50 (MCF7 [15]): 4.1
selectivity ratio [16]: 2.2
IC50 [2]: 16 µM

SMILES: N#Cc1ccc(/C=C2/C(=O)Nc3ccccc32)cc1
IC50 [2]: > 25 µM

SMILES: O=C1Nc2ccccc2/C1=C\c1ccccc1F
IC50 [2]: > 25 µM
Ratio [4]: 6.8
fold induction at 48 h, 5 µM (CYP1A1 [5]): 1.26

SMILES: COc1cc(/C=C2/C(=O)Nc3ccccc32)cc(OC)c1OC
Activity (HCT-116 [19]): 3.78%
Activity (HCT-116 [20]): 4.13%
Activity (HCT-116 [21]): 56.85%
Activity (HCT-116 [22]): 42.06%
Activity (HCT-116 [23]): 21.42%
Activity (HCT-116 [24]): 16.84%
Activity (HCT-116 [25]): 18.54%
Activity (HCT-116 [26]): 36.45%
IC50 [2]: > 25 µM

SMILES: CCc1ccc(/C=C2/C(=O)Nc3ccccc32)cc1
fold induction at 48 h, 7.5 µM (CYP1A1 [17]): 1.08
IC50 [2]: > 25 µM
Ratio [18]: 4.96

SMILES: Cc1ccccc1/C=C1/C(=O)Nc2ccccc21
IC50 [2]: > 25 µM
Ratio [4]: 4.45
fold induction at 48 h, 5 µM (CYP1A1 [5]): 1.66

SMILES: O=C1Nc2ccccc2/C1=C\c1cc(O)cc(O)c1
fold induction at 48 h, 20 µM (CYP1A1 [8]): 1.04
IC50 [2]: > 25 µM
Ratio [9]: 3.82

SMILES: COc1ccc(/C=C2\Nc3ccccc3C2=O)cc1O
fold induction at 48 h, 7.5 µM (CYP1A1 [17]): 1.38
IC50 [2]: > 25 µM
Ratio [18]: 4.21

More lines, main results first:

fold induction at 48 h, 2.5 µM (CYP1A1 [10]): 1.2
Ratio [11]: 3.52
SMILES: O=C1Nc2ccccc2/C1=C\c1ccc(F)cc1Cl
IC50 [2]: > 25 µM

fold induction at 48 h, 2.5 µM (CYP1A1 [10]): 1.06
Ratio [11]: 4.61
SMILES: O=C1Nc2ccccc2/C1=C\c1ccc2ccccc2c1
IC50 [2]: > 25 µM

fold induction at 48 h, 7.5 µM (CYP1A1 [17]): 1.11
Ratio [18]: 4.19
SMILES: O=C1Nc2ccccc2/C1=C\c1cccc(F)c1
IC50 [2]: > 25 µM

fold induction at 48 h, 0.5 µM (CYP1A1 [1]): 1.21
Ratio [3]: 4.47
SMILES: O=C1Nc2ccccc2/C1=C\c1cccc(Cl)c1
IC50 [2]: 5.9 µM

Ratio [6]: 4.21
fold induction at 48 h, 1 µM (CYP1A1 [7]): 1.26
SMILES: COc1cccc(/C=C2/C(=O)Nc3ccccc32)c1
IC50 [2]: > 25 µM

fold induction at 48 h, 2.5 µM (CYP1A1 [10]): 1.06
Ratio [11]: 3.67
SMILES: O=C1Nc2ccccc2/C1=C\c1ccc(Cl)cc1
IC50 [2]: 6.7 µM

fold induction at 48 h, 0.5 µM (CYP1A1 [1]): 2.66
Ratio [3]: 3.13
SMILES: COc1ccc(/C=C2/C(=O)Nc3ccccc32)cc1O
IC50 [2]: 11.9 µM
